Holding throughout (format): functional, cell-based
The test system of experiment [1] is MV4-11. Put plainly: Antiproliferative activity against human MV411 cells after 72 hrs by MTT assay. Conditions: for IC50: MV4-11, 72 h. The method in brief: (§1)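 Human tumour lines HGC-27 (stomach), A-549 (lung), HeLa (cervical) and MV4-11 (leukemia) tested in a standard MTT assay, with taxol as positive control. Each assay repeated more than three times. IC50 calculated by the Reed and Muench method, reported as mean ± SD.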
A general note: Tetrazolium dyes change colour on reduction, which living cells bring about.

The test system of experiment [2] is HGC-27. Put plainly: Antiproliferative activity against human HGC27 cells after 72 hrs by MTT assay. The conditions noted are these: for IC50: HGC-27, 72 h. The procedure, abridged: as §1
The test system of experiment [3] is A549. Put plainly: Antiproliferative activity against human A549 cells after 72 hrs by MTT assay. Conditions: for IC50: A549, 72 h. The method in brief: as §1
The test system of experiment [4] is HeLa. In words: Antiproliferative activity against human HeLa cells after 72 hrs by MTT assay. The method in brief:
as §1

Activity calls are given as the source filed them. The rule behind the calls is not given here.

Turning to `C=C1[C@H]2[C@@H](/C(=C/C)C(=O)[C@H]2OC(=O)C(C)CC)[C@H]([C@@]2(C)CO2)[C@@H](OC(=O)CC(C)CC)[C@H]1OC(=O)/C=C(\C)CC` (stereo partly drawn), the result in experiment [1], in experiment [2], in experiment [3] and in experiment [4] was inactive.

Consider `C/C=C(/C)C(=O)OC(CC=C(C)C)/C(C)=C1\C[C@@H](O)C(C)=C(OC(C)=O)C1=O` (stereo partly drawn), for which the result in experiment [1], in experiment [2], in experiment [3] and in experiment [4] was inactive.

In the case of `C=C1CO[C@H]2C[C@@H]1Cc1c2ccc(O)c1C`, the result in experiment [1], in experiment [2], in experiment [3] and in experiment [4] was inactive.

For `C=C1[C@H]2[C@@H](/C(=C\C)C(=O)[C@H]2OC(=O)C(C)CC)[C@H]([C@@]2(C)CO2)[C@@H](OC(=O)C(C)CC)[C@H]1OC(=O)/C=C(\C)CC` (stereo partly drawn), the result in experiment [1], in experiment [2], in experiment [3] and in experiment [4] was inactive.

Take `C=C(C)[C@@H]1C[C@@]2(C)C(=CC1=O)CC[C@@H](O)[C@@H]2C`: the result in experiment [1], in experiment [2], in experiment [3] and in experiment [4] was inactive.

With `CC(=O)O[C@H]1C(=O)[C@@]2(C)[C@H]([C@H](OC(=O)c3ccccc3)[C@]3(O)C[C@H](OC(=O)[C@H](O)[C@@H](NC(=O)c4ccccc4)c4ccccc4)C(C)=C1C3(C)C)[C@]1(OC(C)=O)CO[C@@H]1C[C@@H]2O` [PACLITAXEL], the concentration for half-maximal inhibition (IC50) – broadly, the concentration that gives 50% inhibition – in experiment [1] is 0.017 µM; in experiment [2], 0.028 µM; in experiment [3], 0.051 µM; in experiment [4], 0.046 µM.

On to `C=C(C)[C@@H]1C[C@@]2(C)C(=CC1=O)CC[C@@H](OC(=O)CC(C)C)[C@@H]2C`, for which the IC50 was 7.5 µM in experiment [1], 5.3 µM in experiment [2], 9.7 µM in experiment [3] and 6.6 µM in experiment [4].

These data come from ChEMBL document CHEMBL4196208, “Antiproliferative Sesquiterpenoids from Ligularia rumicifolia with Diverse Skeletons” (J Nat Prod, 2018).
